Sampled rows, rich in hits. Any-hit rate of the full collection: about 3.9%.
ANO1 activ = mouse TMEM16A channel activation, primary screen. hit rate 0.3% among 340,000. HEK293 TMEM16A/YFP-H148Q/I152L, iodide quench fluorescence; hits give low values. B-score at 10 µM. AID 623877;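 active = fluorescence-ratio B-score plate-corrected deviation score at least 3 library SD below zero, with starting fluorescence score within 5 deviations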;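 also: channel opened by trigger with iodide after compound preincubation; score built on the fluorescence ratio of max minus min over baseline; more negative score means more quench and so TMEM16A activation or potentiation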
CRFBP-R2 block = CRF-BP/CRF-R2 complex antagonism; hit rate 0.59% among 350,000; HEK293 CRF-R2/CRF-BP, CRF-induced calcium fluorescence; AID 588475; inhibition, % at 11.8 µM;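 active = inhibition of the ligand-induced calcium signal above about 50% at the single tested concentration, limit read from the data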
TMEM16A inh = blocks the mouse calcium-activated chloride channel TMEM16A; HEK293 TMEM16A/YFP iodide influx fluorescence, ionomycin; hit rate 1.2% among 310,000; normalized B-score (activity score, 25-100; higher = stronger inhibition) at 10 µM; AID 588511;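 active = ratio plate-corrected score three or more library SD toward inhibition, starting fluorescence score within five deviations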;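 also: score derived from kinetic fluorescence span divided by baseline fluorescence per well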
TAAR1 agonist = human TAAR1 agonism. hit rate 0.99% among 360,000. CHO RD-HGA16 TAAR1, Fluo-8 calcium fluorescence; vehicle wells 0%, saturating PEA agonist 100%. Q96RJ0. AID 624467. activation, % at 3 µM;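 active = activation above the mean activation of all test compounds in the run plus 3 SD, cut at about 38% in these data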
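Signal – calcium-sensitive Fluo-8 signal, excitation 470-495, emission 515-575 nm · System – RD-HGA16 (CHO) cells co-expressing Gα16 and hTAAR1 · Incubation – 17-24 h seeding, 75 min 37 °C dye, 30 min RT · Compound dosing – 3 µM single concentration · Repeats – no replicates (n 1)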
TAAR1 antag = human TAAR1 antagonism | CHO RD-HGA16 TAAR1, Fluo-8 calcium fluorescence, antagonist | inhibition, % at 3 µM | hit rate 1.5% among 360,000 | AID 624466;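 active = inhibition above a per-plate cutoff, the mean inhibition of test compounds on that plate plus 3 SD, cut at about 49% in these data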;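 also: 0% = DMSO plus EC80 beta-PEA response and 100% = DMSO alone without agonist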
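System: CHO RD-HGA16 cells bearing hTAAR1. Reagent: EC80 β-phenethylamine stimulus. Schedule: seeding 17-24 h prior, 75-min 37 °C, 30-min RT dye loading. Signal: Fluo-8 intracellular calcium dye fluorescence, real-time kinetic reads. Read-out: % inhibition from peak post-agonist over basal fluorescence ratio. Benchmarks: vehicle wells and EC80 agonist wells. Replicates: n of 1.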
CRFR2-BP ag = agonists of human CRF-binding protein/CRF-R2 receptor complex | hit rate 0.46% among 350,000 | HEK293 CRF-R2/CRF-BP, calcium dye fluorescence (FLIPR); percent of saturating CRF peptide response | AID 588473 | activation, % at 13.2 µM;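 active = activation of at least 50%, plus an integration ratio under a set limit after plate pattern correction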;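 also: plate controls were neutral control wells without compound for no effect and CRF at EC100 for full effect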
The depositor's hits bear a star; i = inactive; x = no result given.

SMILES | ANO1 activ | CRFBP-R2 block | TMEM16A inh | TAAR1 agonist | TAAR1 antag | CRFR2-BP ag
CCN(CC)c1ccc(/C=C/c2cccc[n+]2C)c(OC)c1 | i | -90 | i | 10 | 8 | 55*
Cc1ccc(OCc2nnc(SCc3nc4ccccc4[nH]3)n2Cc2ccco2)cc1 | i | -9 | 100* | 10 | 36 | -1
CCCCCCCCCCOC(=O)C[N+](C)(C)C/C=C(/C)Cl | i | 14 | i | 31 | -7 | 0
Cc1cc(NC(=O)c2ccc(S(=O)(=O)N3CCCC3)cc2)nc2c1c(=O)oc1ccccc12 | -14* | 2 | x | 14 | -12 | -1
O=C(CN1CCCCC1)Nc1nc(-c2ccc(F)c(F)c2)cs1 | i | -42 | i | 13 | 49* | 0
COc1ccc(Cl)cc1C(=O)NNC(=S)NC(=O)c1cc(-c2ccc(Cl)cc2)nc2ccccc12 | i | -21 | 100* | 37* | 16 | 25
CC(C)C[C@H](NC(=O)[C@H](Cc1ccccc1)n1c(=O)[nH]c2ccccc2c1=O)C(=O)N1CCC[C@H]1C(=O)O | i | 7 | i | 1 | -12 | 1
CCOc1cc(C(=O)N(C)CC(=O)Nc2cccc(F)c2)ccc1OCC(=O)N1CCOCC1 | i | 5 | i | 0 | -2 | 0
Cc1ccc(N(CCCCN2C(=O)c3ccccc3C2=O)C(=O)c2cccs2)cc1 | i | -6 | i | 8 | 49* | 5
COc1cc(OC)cc(C(=O)Nc2nc(CC(=O)NCc3ccccc3OC)cs2)c1 | i | 20 | i | 6 | 56* | -1
CCOC(=O)C1CCN(S(=O)(=O)c2ccc(C(=O)OC)cc2)CC1 | -13* | 12 | i | 7 | 6 | 1
O=C(CNc1cccc(Br)c1)Nc1ccc(S(=O)(=O)N2CCCCC2)cc1 | x | 0 | x | 10 | -9 | -1
N#CCNC(=O)C1c2ccccc2Oc2ccccc21 | i | 6 | i | 2 | -29 | -3
CCOC(=O)c1ccc(NC(=O)c2ccc(C)c(S(=O)(=O)N3CCOCC3)c2)cc1 | i | 7 | i | 25 | 80* | 3
CCOc1ccc(-n2cnnn2)cc1S(=O)(=O)NCCc1ccc(OC)c(OC)c1 | i | 4 | i | 9 | 0 | 0
CC(C)C(c1nnnn1Cc1ccco1)N1CCN(c2nc3ccccc3s2)CC1 (configuration not stated) | i | -7 | i | 16 | 55* | 0
CCOC(=O)C1=C(SCC(=O)Nc2ccccc2)NC(=O)C(C#N)C12CCCCC2 (configuration not stated) | -31* | -3 | i | 23 | 22 | 4
Cc1ccnc(Nc2nc(-c3ccc(O)cc3O)cs2)c1 | i | -6 | i | 0 | -23 | 0
CC(Sc1n[nH]c(-c2ccccc2)n1)C(=O)c1c(N)n(C)c(=O)n(C)c1=O (configuration not stated) | i | 5 | i | 3 | -14 | 0
Fc1cc(F)c2nc(Nc3nc4cc5c(cc4s3)OCO5)sc2c1 | i | -4 | i | 3 | 61* | 2
Cc1c(C(c2ccc(N(C)C)cc2)c2c(C)n(C)n(-c3ccccc3)c2=O)c(=O)n(-c2ccccc2)n1C | i | 54* | i | 2 | -7 | -7
Cn1cc(CNC(=O)c2cc(-c3ccccc3)nc3ccc(Br)cc23)cn1 | i | 27 | i | 10 | 43 | -2
O=C(Nc1ccc(F)cc1)Nc1nnc(Cc2ccccc2F)s1 | i | -3 | i | 12 | 1 | 4
Cn1cc(Cl)c(C(=O)OCC(=O)Nc2ccc(S(N)(=O)=O)cc2)n1 | i | 15 | x | -1 | -19 | 1
Cn1nc(C(=O)NNC(=O)C2CSC3(C)CCC(=O)N23)c2ccccc2c1=O (configuration not stated) | i | -3 | i | 2 | -10 | 1
SMILES | ANO1 activ | CRFBP-R2 block | TMEM16A inh | TAAR1 agonist | TAAR1 antag | CRFR2-BP ag
Cc1ccc(N=C(NOCc2ccc(Cl)cc2Cl)c2nonc2N)c(C)c1 | i | 9 | i | 5 | 57* | -1
COc1cc2ncnc(N[C@H](C)c3ccccc3)c2cc1OC | i | 34 | i | x | x | 0
COc1ccccc1CNC(=O)c1cc(C)nc2ccccc12 | i | 28 | i | 0 | 10 | -1
C[n+]1c2n(c3ccccc31)N=C(c1cc(C(C)(C)C)c(O)c(C(C)(C)C)c1)CS2 | i | -44 | 100* | 6 | -2 | 4
CO/N=C/NC(=O)c1c(OC)ccnc1Oc1cccc(C(F)(F)F)c1 | i | 37 | i | 7 | -14 | -4
CCNC(=O)c1ccccc1-c1nc(-c2ccccc2OC)no1 | i | 7 | i | 4 | -3 | -2
O=[N+]([O-])c1ccc(NC(=S)NCCc2ccc(F)cc2)cc1 | -4.9* | 54* | 100* | 10 | 28 | 29
COc1cc(/C=C/C(=O)N2CCCc3ccccc32)cc(OC)c1OC | i | 15 | i | 10 | 52* | 18
COc1ccccc1NC(=O)Nc1nc(CC(=O)Nc2cccc(F)c2)cs1 | i | 0 | i | 9 | 47 | 3
O=C(Nc1cccnc1)Nc1ccc(F)c(Cl)c1 | i | -16 | i | 51* | 6 | 4
COc1cc(C#Cc2c(-c3ccccc3)n(C)c3ccccc23)cc(OC)c1 | i | 51* | i | 3 | -7 | -2
CC(C)CCC(C(=O)O)C(C)CC(=O)Nc1ccn(-c2ccccc2)n1 (configuration not stated) | i | -6 | i | 0 | 2 | 0
CC(C)(C)C(=O)NNC(=O)c1cc(C(C)(C)C)nn1Cc1ccccc1 | i | -1 | i | -1 | -18 | -1
O=C(Cc1ccc(Cl)cc1)Nc1ccc(SC(F)F)cc1 | i | -34 | i | 3 | 55* | -1
COc1cc(OC)cc(C(=O)Nc2nc(CC(=O)NCc3ccc(F)cc3)cs2)c1 | i | -10 | i | 8 | 50* | 2
CCOc1ccc2[nH]c3nc(SCC(=O)NC4CC4)nnc3c2c1 | i | 1 | i | -3 | 5 | 1
CC(OC(=O)c1ccc([N+](=O)[O-])o1)C(=O)Nc1nc(-c2ccc(F)c(F)c2)cs1 (configuration not stated) | i | -21 | x | 6 | 59* | 1
CC(=O)NN(O)C1N(C)C(=O)N(Cc2ccccc2)C1(C)C (configuration not stated) | i | -5 | i | 2 | 23 | 0
O=C(C[C@H]1C/C=C\CC[C@H](Cc2ccc(F)cc2)C(=O)O[C@@H](c2ccccc2)CNC1=O)N[C@H](CO)Cc1ccccc1 | i | -6 | x | 53* | 56* | 8
COc1ccc(NC(=O)CCCSc2ccccc2)cc1 | i | 18 | i | 0 | 18 | -6

Screening results deposited in PubChem by several laboratories.
